As a reminder, the IC50 is the point on the concentration scale where inhibition reaches its midpoint. Higher therefore signals weaker potency. By EC50 is commonly meant the concentration giving half of the maximal effect. For orientation: solubility means the dissolved amount per volume that the medium holds. Read a low solubility as little dissolved substance.

The source of these data is ChEMBL document CHEMBL1148576, “Identification of potent water soluble purine-scaffold inhibitors of the heat shock protein 90” (J Med Chem, 2006).

The test system of data set [1] is MDA-MB-468. In words: Growth inhibition in human breast cancer MDA-MB-468 cell line using SRB. The data set is classed as functional, cell-based. An outline of the steps: (§1)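 Sulforhodamine B growth assay. Plating densities were 6000 (SKBr3), 8000 (MDA-MB-468) or 10,000 (MRC-5) cells/well, attached overnight. Drug, added in triplicate, was 1:1 serially diluted with DMSO or PBS vehicle. Exposure lasted 72 h, then cells were fixed with TCA and stained with 0.4% SRB.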

For data set [2], the target named is T1, Heat shock protein HSP 90-beta (Homo sapiens, UniProt P08238). Kind of data set: Inhibitory activity against Hsp90 in human breast cancer SKBr3 cell line. The data set is classed as cell-based.
Data set [3] addresses T1, Heat shock protein HSP 90-beta. Kind of data set: Inhibitory activity against Hsp90 in human breast cancer MDA-MB-468 cell line. The data set is classed as cell-based.
The subject of data set [4] is SK-BR-3. In words: Growth inhibition in human breast cancer SKBr3 cell line using SRB. The data set is classed as functional, cell-based.
For data set [5], the target named is T1, Heat shock protein HSP 90-beta. In words: Inhibition of Her2 degradation in human breast cancer SKBr3 cell line. The data set is classed as functional, cell-based. An outline of the steps: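 Fixed in cold methanol, blocked, then probed overnight at 4 °C with anti-Her2, then HRP anti-rabbit and ECL luminescence. Normal rabbit IgG background was subtracted.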

In data set [6] the test system is MDA-MB-468. Kind of data set: Antimitotic activity in human breast cancer MDA-MB-468 cell line. The format is functional, cell-based. Put shortly:
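MDA-MB-468 cells seeded at 8000/well, attached overnight, then exposed to drug or DMSO vehicle for 24 h at 37 °C, 5% CO2. Cells fixed in cold methanol, blocked, then probed with Tg-3 antibody against mitotically phosphorylated nucleolin, followed by HRP anti-mouse IgM and ECL luminescence. IC50 taken as the concentration that doubles luminescence over vehicle.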

The target in data set [7] is Heat shock protein HSP 90 (Mus musculus). Kind of data set: Binding affinity to Hsp90 in mouse lung tissue.
The target is the same in data set [8]. Kind of data set: Binding affinity to Hsp90 in mouse heart tissue.
Data set [9] relates to MRC5. In words: Cytotoxicity against normal lung fibroblast MRC5 cell line. Particulars: Homo sapiens. The format is functional, cell-based. An outline of the steps:
as §1

Data set [10] in a line: Solubility in water. The data set is classed as physicochemical.

T1 sequence (P08238 whole entry): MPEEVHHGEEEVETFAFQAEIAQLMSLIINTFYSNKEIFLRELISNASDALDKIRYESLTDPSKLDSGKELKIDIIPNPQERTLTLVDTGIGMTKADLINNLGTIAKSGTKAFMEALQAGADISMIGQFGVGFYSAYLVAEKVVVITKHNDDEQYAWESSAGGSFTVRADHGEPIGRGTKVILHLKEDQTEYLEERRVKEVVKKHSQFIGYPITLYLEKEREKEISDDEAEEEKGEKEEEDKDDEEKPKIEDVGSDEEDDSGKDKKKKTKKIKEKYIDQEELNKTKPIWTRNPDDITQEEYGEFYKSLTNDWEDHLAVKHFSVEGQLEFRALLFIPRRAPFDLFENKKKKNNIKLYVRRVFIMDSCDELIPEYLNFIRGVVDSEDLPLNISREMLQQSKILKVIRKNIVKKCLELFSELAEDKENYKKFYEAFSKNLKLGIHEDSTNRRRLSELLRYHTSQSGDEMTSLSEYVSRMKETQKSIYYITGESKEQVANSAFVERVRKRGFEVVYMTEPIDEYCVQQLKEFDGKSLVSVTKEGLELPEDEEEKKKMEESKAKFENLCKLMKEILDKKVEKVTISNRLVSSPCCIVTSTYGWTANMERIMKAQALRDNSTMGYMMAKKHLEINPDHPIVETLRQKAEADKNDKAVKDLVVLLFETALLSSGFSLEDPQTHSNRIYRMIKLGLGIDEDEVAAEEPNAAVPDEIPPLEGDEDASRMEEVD

As to `C#CCCCn1c(Cc2cc3c(cc2Br)OCO3)nc2c(N)nc(F)nc21`, the IC50 in data set [1] stood at 350 nM; in [4] it was 215 nM; in data set [5], 210 nM; in [6], 310 nM. Besides, the results for the EC50 in data set [2] and in data set [3] were 56.5 nM and 30.5 nM, respectively.
On to `C#CCCCn1c(Cc2cc(OC)c(OC)cc2Cl)nc2c(N)nc(F)nc21`, for which the IC50 in data set [1] was 27300 nM; in data set [4], 20600 nM; in data set [5], 30000 nM; in data set [6], over 50000 nM. The EC50 in data set [2] was determined as 4600 nM; in data set [3] it was 4500 nM.
As for `CC(C)NCCCn1c(Cc2cc3c(cc2I)OCO3)nc2c(N)nc(F)nc21`, the EC50 came out at 2400 nM in data set [7], 6900 nM in data set [8], 50.4 nM in [2] and 39.1 nM in data set [3]. Besides, the IC50 in data set [1] is 90 nM; in [9], over 5000 nM; in data set [4], 45 nM; in [5], 80 nM; in data set [6], 100 nM. For the same compound, the solubility in [10] is over 5000 µg/mL.
In the case of `C#CCCCn1c(Cc2cc3c(cc2Cl)OCO3)nc2c(N)nc(F)nc21`, the IC50 in data set [1] was found to be 440 nM; in data set [4], 250 nM; in data set [5] it was 300 nM; in [6] it was 450 nM. Also, the EC50 in [2] worked out at 77.2 nM; in data set [3] it was 51.2 nM.
Consider `C#CCCCn1c(Cc2cc(OC)c(OC)cc2I)nc2c(N)nc(F)nc21`, for which the IC50 in data set [1], in data set [4], in data set [5] and in [6] was over 50000 nM throughout. In addition, the concentration for a half-maximal effect (EC50) in data set [2] and in data set [3] was over 15000 nM throughout.
For `C#CCCCn1c(Sc2cc3c(cc2Br)OCO3)nc2c(N)ncnc21`, the IC50 was found to be 560 nM in data set [1], 365 nM in [5] and 530 nM in data set [6]. In addition, the EC50 is 50.4 nM in [2] and 77.1 nM in [3].
Regarding `C#CCCCn1c(Cc2cc(OC)c(OC)cc2Br)nc2c(N)nc(F)nc21`, the IC50 was over 50000 nM in [1], 55000 nM in data set [4], over 50000 nM in data set [5] and over 50000 nM in data set [6]. The EC50 in data set [2] and in [3] was over 15000 nM throughout.
On to `C#CCCCn1c(Sc2cc3c(cc2I)OCO3)nc2c(N)ncnc21`, for which the IC50 stood at 170 nM in data set [1], 90 nM in [4], 100 nM in data set [5] and 184 nM in data set [6]. Further, the EC50 was found to be 10.8 nM in [2] and 10.9 nM in [3].
As to `C#CCCCn1c(Cc2cc3c(cc2I)OCO3)nc2c(N)nc(F)nc21`, the IC50 in data set [1] came to 150 nM; in data set [4] it was 90 nM; in data set [5] it was 90 nM; in [6], 180 nM. The EC50 in data set [2] was determined as 22.3 nM; in data set [3] it was 23.7 nM.
With `CC(C)NCCCn1c(Sc2cc3c(cc2Br)OCO3)nc2c(N)ncnc21`, the IC50 in data set [1] came out at 270 nM; in data set [4] it was 142 nM; in [6], 375 nM. The same compound gave a solubility in data set [10] of over 5000 µg/mL.
Consider `CC(C)NCCCn1c(Sc2cc3c(cc2I)OCO3)nc2c(N)ncnc21` [PU-H71], for which the IC50 in data set [1] was found to be 58 nM; in data set [9], 1000 nM; in [6], 70 nM. The solubility in [10] is over 5000 µg/mL.
